Measurements reported in ChEMBL document CHEMBL1123667, “Molecular modification of anticholinergics as probes for muscarinic receptors. 1. Amino esters of alpha-substituted phenylacetic acid and related analogues” (J Med Chem, 1987).

Tests used:
Cavia porcellus [1] = organism: Cavia porcellus; assay: Antispasmodic activity against isolated guinea pig ileum with metacholine as a spasmogen according to the method of Magnus.; assay type: functional; conditions: read-out: ID50 (the source's name)
In short: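 Guinea pig ileum segment in a 25-mL organ bath of Tyrode solution at 37 °C, gassed with 5% CO2–95% O2, equilibrated about 30 min. Repeated standard methacholine chloride challenges (4 × 10^-6 M) confirm a consistent response. Percent inhibition of contraction is measured and ID50 is taken by linear regression.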

Cavia porcellus [2] = organism: Cavia porcellus; assay: Potency (isolated guinea pig ileum) relative to adiphenine was determined.; assay type: functional
Rattus norvegicus = organism: Rattus norvegicus; assay: Potency (isolated rat ileum) relative to adiphenine was determined.; assay type: functional
[3] = target: Muscarinic acetylcholine receptor; assay: Affinity for the Muscarinic acetylcholine receptor; assay type: protein assay, Rattus norvegicus
[4] = target: Muscarinic acetylcholine receptor; assay: pA2 value represents the affinity for the Muscarinic acetylcholine receptor and was calculated according to the Ariens and Van Rossum; assay type: protein assay
In short: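 Terminal ileum from male Sprague-Dawley rats (250–300 g) killed by cervical dislocation, in a 10-mL bath of Tyrode solution at 35 °C gassed with 95% O2/5% CO2, equilibrated ≥30 min. Cumulative ACh 0.05–1.0 μg/mL at 3-min intervals gives the control curve. After washout and 30 min, compound is added; 10 min later ACh 1–300 μg/mL is given cumulatively. Contraction is read in mm. pA2 = pAx + log(x − 1), with x the ACh EC50 ratio, by linear regression over two or more experiments at four or more dose levels.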

| IC50 (Cavia porcellus [1]; Cavia porcellus, Ileum) [nM] | pA2 [3] | IC50 (Cavia porcellus [1]) [nM] | pA2 [4] | Structure (SMILES) | Relative potency (Cavia porcellus [2]) | Relative potency (Rattus norvegicus) |
| --- | --- | --- | --- | --- | --- | --- |
| 1300 | – | – | – | CCN(CC)CCOC(=O)C(c1ccccc1)(c1ccccc1)C(C)C.Cl | 0.57 | – |
| 1200 | – | – | – | CCN(CC)CCOC(=O)C(CC(C)C)(c1ccccc1)c1ccccc1.Cl | 0.62 | – |
| 1200 | – | – | – | CCCC(C(=O)OCCN(CC)CC)(c1ccccc1)c1ccccc1.Cl [PROADIFEN HYDROCHLORIDE] | 0.62 | – |
| 2600 | – | – | – | CCCCC(C(=O)OCCN(CC)CC)(c1ccccc1)c1ccccc1.Cl | 0.28 | – |
| 740 | 7.45 | – | – | CCN(CC)CCOC(=O)C(c1ccccc1)c1ccccc1.Cl [ADIPHENINE HYDROCHLORIDE] | 1 | 1 |
| – | – | 70 | 7.13 | CCN(CC)CCOC(=O)C(CO)c1ccccc1.Cl (racemic) | 10.57 | 0.48 |
| 330 | 6.63 | – | – | CCN(CC)CCOC(=O)C(CC)(c1ccccc1)c1ccccc1.Cl | 2.24 | 0.15 |
| – | – | 210 | – | CCN(CC)CCOC(=O)C(CO)c1ccccc1.Cl (single isomer, unassigned; (+)) | 3.52 | – |

Continued, compound first:

| Structure (SMILES) | IC50 (Cavia porcellus [1]; Cavia porcellus, Ileum) [nM] | pA2 [3] | IC50 (Cavia porcellus [1]) [nM] | pA2 [4] | Relative potency (Cavia porcellus [2]) | Relative potency (Rattus norvegicus) |
| --- | --- | --- | --- | --- | --- | --- |
| CCN(CC)CCOC(=O)C(CO)c1ccccc1.Cl (single isomer, unassigned; (-)) | – | 7.4 | 31 | – | 23.87 | 0.91 |
| CCN(CC)CCOC(=O)C(COS(=O)(=O)c1ccc(C)cc1)c1ccccc1.Cl (single isomer, unassigned; (+)) | – | 6.67 | – | – | – | 0.17 |
| CCN(CC)CCOC(=O)C(COS(=O)(=O)c1ccc(C)cc1)c1ccccc1.Cl (single isomer, unassigned; (-)) | – | 6.42 | – | – | – | 0.09 |
| CCN(CC)CCO[C@H]1CCCC[C@@H]1c1ccccc1.Cl (relative stereo) | – | 6.38 | – | – | – | 0.09 |
| C=C(C(=O)OCCN(CC)CC)c1ccccc1.Cl | – | 5.86 | – | – | – | 0.03 |
| CCN(CC)CCOC(=O)C(CCCCO)c1ccccc1.Cl (single isomer, unassigned; (+)) | 1000 | – | – | – | 0.74 | – |
| CCN(CC)CCO[C@@H]1CCCC[C@@H]1c1ccccc1.Cl (relative stereo) | – | 7.13 | – | – | – | 0.47 |
| CCN(CC)CCOC(=O)C(CCCCO)c1ccccc1.Cl (racemic) | – | – | 1100 | – | 0.67 | – |
| CCN(CC)CCOC(=O)C(C)(c1ccccc1)c1ccccc1.Cl | 53 | 8.4 | – | – | 14 | 9 |
